The source made the active and inactive calls. The rule behind the calls is not given here.
Tests used:
Plasmodium falciparum [1] = assay: Antimalarial activity against tightly synchronized Plasmodium falciparum HB3 assessed as parasite stage accumulation index at trophozoites stages at 10 uM treated at 6 hrs post-invasion for continuous duration of 36 hrs by automated image mining based cytological profiling assay; format: functional
Procedure, shortened: (§1)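 Tightly synchronized cultures exposed to 10 µM final from 6 hpi (early ring), 18 hpi (late ring) or 30 hpi (mid-trophozoite) for a continuous 36 h. Erythrocytes stained with WGA-AlexaFluor 488, parasite nuclei with DAPI, functional mitochondria with Mitotracker Red CMXRos. Stages (early rings, late rings, trophozoites, schizonts) classified by nuclear spot number and size. Viable parasitaemia and stage accumulation index obtained by automated image analysis.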

Plasmodium falciparum [2] = assay: Antimalarial activity against tightly synchronized Plasmodium falciparum W2 assessed as parasite stage accumulation index at early ring stages at 10 uM treated at 6 hrs post-invasion for continuous duration of 36 hrs by automated image mining based cytological profiling assay; format: functional; procedure, shortened: as §1
Plasmodium falciparum [3] = assay: Antimalarial activity against tightly synchronized Plasmodium falciparum K1 assessed as parasite stage accumulation index at late ring stages at 10 uM treated at 6 hrs post-invasion for continuous duration of 36 hrs by automated image mining based cytological profiling assay; format: functional
Plasmodium falciparum [4] = assay: Antimalarial activity against tightly synchronized Plasmodium falciparum K1 assessed as parasite stage accumulation index at trophozoites stages at 10 uM treated at 6 hrs post-invasion for continuous duration of 36 hrs by automated image mining based cytological profiling assay; format: functional
Plasmodium falciparum [5] = assay: Antimalarial activity against tightly synchronized Plasmodium falciparum HB3 assessed as parasite stage accumulation index at schizonts stages at 10 uM treated at 30 hrs post-invasion for continuous duration of 36 hrs by automated image mining based cytological profiling assay; format: functional
Plasmodium falciparum [6] = assay: Antimalarial activity against tightly synchronized Plasmodium falciparum W2 assessed as parasite stage accumulation index at late ring stages at 10 uM treated at 6 hrs post-invasion for continuous duration of 36 hrs by automated image mining based cytological profiling assay; format: functional
Plasmodium falciparum [7] = assay: Antimalarial activity against tightly synchronized Plasmodium falciparum HB3 assessed as parasite stage accumulation index at late ring stages at 10 uM treated at 6 hrs post-invasion for continuous duration of 36 hrs by automated image mining based cytological profiling assay; format: functional; procedure, shortened: as §1
Plasmodium falciparum [8] = assay: Antimalarial activity against Plasmodium falciparum HB3 assessed as reduction in parasite stage accumulation index at 10 uM treated at 42 hrs post-invasion for 24 hrs by automated image mining based cytological profiling assay; format: functional
Procedure, shortened: (§2)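 Tightly synchronized cultures exposed from the 42 hpi mid-schizont point for 24 h to 10 µM final. Host cells stained with wheat germ agglutinin-AlexaFluor 488, parasite nuclei with DAPI and live-parasite mitochondria with Mitotracker Red CMXRos. Infected and viable parasitaemia and stage proportions quantified by automated image mining. Stage accumulation indices and parasitaemia reduction index derived.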

Plasmodium falciparum [9] = assay: Antimalarial activity against Plasmodium falciparum W2 assessed as increase in schizonts parasite stage accumulation index at 10 uM treated at 42 hrs post-invasion for 24 hrs by automated image mining based cytological profiling assay; format: functional, organism-based; procedure, shortened: as §2
Plasmodium falciparum [10] = assay: Antimalarial activity against tightly synchronized Plasmodium falciparum K1 assessed as parasite stage accumulation index at trophozoites stages at 10 uM treated at 30 hrs post-invasion for continuous duration of 36 hrs by automated image mining based cytological profiling assay; format: functional; procedure, shortened: as §1
Plasmodium falciparum [11] = assay: Antimalarial activity against tightly synchronized Plasmodium falciparum HB3 assessed as parasite stage accumulation index at trophozoites stages at 10 uM treated at 18 hrs post-invasion for continuous duration of 36 hrs by automated image mining based cytological profiling assay; format: functional; procedure, shortened: as §1
Plasmodium falciparum [12] = assay: Antimalarial activity against tightly synchronized Plasmodium falciparum W2 assessed as parasite stage accumulation index at trophozoites stages at 10 uM treated at 18 hrs post-invasion for continuous duration of 36 hrs by automated image mining based cytological profiling assay; format: functional
Plasmodium falciparum [13] = assay: Antimalarial activity against tightly synchronized Plasmodium falciparum K1 assessed as parasite stage accumulation index at schizonts stages at 10 uM treated at 18 hrs post-invasion for continuous duration of 36 hrs by automated image mining based cytological profiling assay; format: functional; procedure, shortened: as §1
Plasmodium falciparum [14] = assay: Antimalarial activity against tightly synchronized Plasmodium falciparum HB3 assessed as parasite stage accumulation index at early ring stages at 10 uM treated at 6 hrs post-invasion for continuous duration of 36 hrs by automated image mining based cytological profiling assay; format: functional
Plasmodium falciparum [15] = assay: Antimalarial activity against tightly synchronized Plasmodium falciparum HB3 assessed as parasite stage accumulation index at schizonts stages at 10 uM treated at 6 hrs post-invasion for continuous duration of 36 hrs by automated image mining based cytological profiling assay; format: functional; procedure, shortened: as §1
Plasmodium falciparum [16] = assay: Antimalarial activity against tightly synchronized Plasmodium falciparum K1 assessed as parasite stage accumulation index at schizonts stages at 10 uM treated at 30 hrs post-invasion for continuous duration of 36 hrs by automated image mining based cytological profiling assay; format: functional; procedure, shortened: as §1
Plasmodium falciparum [17] = assay: Antimalarial activity against Plasmodium falciparum HB3 assessed as increase in schizonts parasite stage accumulation index at 10 uM treated at 42 hrs post-invasion for 24 hrs by automated image mining based cytological profiling assay; format: functional; procedure, shortened: as §2
Plasmodium falciparum [18] = assay: Antimalarial activity against tightly synchronized Plasmodium falciparum W2 assessed as parasite stage accumulation index at schizonts stages at 10 uM treated at 18 hrs post-invasion for continuous duration of 36 hrs by automated image mining based cytological profiling assay; format: functional
Plasmodium falciparum [19] = assay: Antimalarial activity against tightly synchronized Plasmodium falciparum K1 assessed as parasite stage accumulation index at late ring stages at 10 uM treated at 18 hrs post-invasion for continuous duration of 36 hrs by automated image mining based cytological profiling assay; format: functional; procedure, shortened: as §1
Plasmodium falciparum [20] = assay: Antimalarial activity against tightly synchronized Plasmodium falciparum HB3 assessed as parasite stage accumulation index at trophozoites stages at 10 uM treated at 30 hrs post-invasion for continuous duration of 36 hrs by automated image mining based cytological profiling assay; format: functional
Plasmodium falciparum [21] = assay: Antimalarial activity against tightly synchronized Plasmodium falciparum HB3 assessed as parasite stage accumulation index at schizonts stages at 10 uM treated at 18 hrs post-invasion for continuous duration of 36 hrs by automated image mining based cytological profiling assay; format: functional; procedure, shortened: as §1
Plasmodium falciparum [22] = assay: Antimalarial activity against Plasmodium falciparum W2 assessed as reduction in parasite stage accumulation index at 10 uM treated at 42 hrs post-invasion for 24 hrs by automated image mining based cytological profiling assay; format: functional, organism-based; procedure, shortened: as §2
Plasmodium falciparum [23] = assay: Antimalarial activity against tightly synchronized Plasmodium falciparum HB3 assessed as parasite stage accumulation index at late ring stages at 10 uM treated at 18 hrs post-invasion for continuous duration of 36 hrs by automated image mining based cytological profiling assay; format: functional; procedure, shortened: as §1
Plasmodium falciparum [24] = assay: Antimalarial activity against tightly synchronized Plasmodium falciparum K1 assessed as parasite stage accumulation index at trophozoites stages at 10 uM treated at 18 hrs post-invasion for continuous duration of 36 hrs by automated image mining based cytological profiling assay; format: functional; procedure, shortened: as §1
Plasmodium falciparum [25] = assay: Antimalarial activity against tightly synchronized Plasmodium falciparum W2 assessed as parasite stage accumulation index at schizonts stages at 10 uM treated at 30 hrs post-invasion for continuous duration of 36 hrs by automated image mining based cytological profiling assay; format: functional
Plasmodium falciparum [26] = assay: Antimalarial activity against Plasmodium falciparum K1 assessed as increase in schizonts parasite stage accumulation index at 10 uM treated at 42 hrs post-invasion for 24 hrs by automated image mining based cytological profiling assay; format: functional, organism-based; procedure, shortened: as §2
Plasmodium falciparum [27] = assay: Antimalarial activity against tightly synchronized Plasmodium falciparum W2 assessed as parasite stage accumulation index at trophozoites stages at 10 uM treated at 30 hrs post-invasion for continuous duration of 36 hrs by automated image mining based cytological profiling assay; format: functional; procedure, shortened: as §1
Plasmodium falciparum [28] = assay: Antimalarial activity against tightly synchronized Plasmodium falciparum K1 assessed as parasite stage accumulation index at schizonts stages at 10 uM treated at 6 hrs post-invasion for continuous duration of 36 hrs by automated image mining based cytological profiling assay; format: functional; procedure, shortened: as §1
Plasmodium falciparum [29] = assay: Antimalarial activity against tightly synchronized Plasmodium falciparum K1 assessed as parasite stage accumulation index at early ring stages at 10 uM treated at 6 hrs post-invasion for continuous duration of 36 hrs by automated image mining based cytological profiling assay; format: functional; procedure, shortened: as §1
Plasmodium falciparum [30] = assay: Antimalarial activity against Plasmodium falciparum K1 assessed as reduction in parasite stage accumulation index at 10 uM treated at 42 hrs post-invasion for 24 hrs by automated image mining based cytological profiling assay; format: functional, organism-based; procedure, shortened: as §2
Plasmodium falciparum [31] = assay: Antimalarial activity against tightly synchronized Plasmodium falciparum W2 assessed as parasite stage accumulation index at schizonts stages at 10 uM treated at 6 hrs post-invasion for continuous duration of 36 hrs by automated image mining based cytological profiling assay; format: functional; procedure, shortened: as §1
Plasmodium falciparum [32] = assay: Antimalarial activity against tightly synchronized Plasmodium falciparum W2 assessed as parasite stage accumulation index at trophozoites stages at 10 uM treated at 6 hrs post-invasion for continuous duration of 36 hrs by automated image mining based cytological profiling assay; format: functional
Plasmodium falciparum [33] = assay: Antimalarial activity against tightly synchronized Plasmodium falciparum W2 assessed as parasite stage accumulation index at late ring stages at 10 uM treated at 18 hrs post-invasion for continuous duration of 36 hrs by automated image mining based cytological profiling assay; format: functional; procedure, shortened: as §1

CC(C)C[C@H](NC(=O)[C@H]1O[C@@H]1C(=O)O)C(=O)NCCCCN=C(N)N [E-64]
Activity (Plasmodium falciparum [1]): 1.32 | Activity (Plasmodium falciparum [2]): 1.78 | Activity (Plasmodium falciparum [3]): 0.67 | Activity (Plasmodium falciparum [4]): 1.25 | Activity (Plasmodium falciparum [5]): 3.85 | Activity (Plasmodium falciparum [6]): 0.91 | Activity (Plasmodium falciparum [7]): 1.15 | inhibition (Plasmodium falciparum [8]): Active | inhibition (Plasmodium falciparum [9]): Active | Activity (Plasmodium falciparum [10]): 0.5 | Activity (Plasmodium falciparum [11]): 1.33 | Activity (Plasmodium falciparum [12]): 1.22 | Activity (Plasmodium falciparum [13]): 2.11 | Activity (Plasmodium falciparum [14]): 3.15 | Activity (Plasmodium falciparum [15]): 0.45 | Activity (Plasmodium falciparum [16]): 2.07 | inhibition (Plasmodium falciparum [17]): Active | Activity (Plasmodium falciparum [18]): 2.1 | Activity (Plasmodium falciparum [19]): 0.39 | Activity (Plasmodium falciparum [20]): 1.06 | Activity (Plasmodium falciparum [21]): 2.05 | inhibition (Plasmodium falciparum [22]): Active | Activity (Plasmodium falciparum [23]): 0.8 | Activity (Plasmodium falciparum [24]): 1.45 | Activity (Plasmodium falciparum [25]): 3 | inhibition (Plasmodium falciparum [26]): Active | Activity (Plasmodium falciparum [27]): 1.44 | Activity (Plasmodium falciparum [28]): 0.55 | Activity (Plasmodium falciparum [29]): 1.69 | inhibition (Plasmodium falciparum [30]): Active | Activity (Plasmodium falciparum [31]): 1.2 | Activity (Plasmodium falciparum [32]): 1.4 | Activity (Plasmodium falciparum [33]): 0.76

— ChEMBL document CHEMBL3352416, “Discovery of carbohybrid-based 2-aminopyrimidine analogues as a new class of rapid-acting antimalarial agents using image-based cytological profiling assay” (J Med Chem, 2014)
